≈ marks a conversion by molar mass, not a printed value.
Columns and labels:
[1] = Metabolic stability in human liver microsomes at 2 uM after 45 mins by LC-MS analysis in presence of NADPH; type: ADME, Microsome; settings: read-out: Stability
In short: (§1)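 Test compound at 2 μM incubated with liver microsomes (human or rat), NADPH and buffer at 37 °C for 45 min; samples processed by precipitation, then LC-MS measured percent parent compound remaining.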

[2] = Metabolic stability in rat liver microsomes at 2 uM after 45 mins by LC-MS analysis in presence of NADPH; type: ADME, Microsome; settings: read-out: Stability; in short: as §1
[3] = Aqueous solubility of the compound in amorphous form at pH 6.5; type: physicochemical
In short: (§2)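 Aqueous solubility measured at pH 6.5, expressed in µg/mL.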

[4] = Clearance in rat at 0.2 mg/kg, iv; type: ADME, organism-based; parameters: dose 0.2 mg/kg, route intravenous; settings: in vivo
[5] = Volume of distribution at steady state in rat at 0.2 mg/kg, iv; type: ADME, organism-based; parameters: dose 0.2 mg/kg, route intravenous; settings: in vivo, read-out: Vdss
[6] = Half life in rat at 0.2 mg/kg, iv; type: ADME, organism-based; parameters: dose 0.2 mg/kg, route intravenous; settings: in vivo
[7] = Oral bioavailability in rat at 0.2 mg/kg; type: ADME, organism-based; settings: in vivo
[8] = Lipophilicity, log P of the compound; type: physicochemical; settings: octanol/water
[9] = Clearance in dog at 1 mg/kg, iv; type: ADME, organism-based, Canis lupus familiaris; parameters: dose 1 mg/kg, route intravenous; settings: in vivo
[10] = Volume of distribution at steady state in dog at 1 mg/kg, iv; type: ADME, organism-based, Canis lupus familiaris; parameters: dose 1 mg/kg, route intravenous; settings: in vivo, read-out: Vdss
[11] = Half life in dog at 1 mg/kg, iv; type: ADME, organism-based, Canis lupus familiaris; parameters: dose 1 mg/kg, route intravenous; settings: in vivo
[12] = Oral bioavailability in dog at 1 mg/kg; type: ADME, organism-based, Canis lupus familiaris; settings: in vivo
[13] = Aqueous solubility of the compound in crystalline form at pH 6.5; type: physicochemical; settings: aqueous medium; in short: as §2
[14] = Apparent permeability in human Caco2 cells; type: ADME, cell-based; settings: Caco-2
[15] = Oral bioavailability in rat at 5 mg/kg administered as suspension; type: ADME, organism-based; settings: in vivo
In short: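 Rats dosed orally at 5 mpk with compound given as a suspension; bioavailability reported as oral BA (suspension).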

[16] = aqueous medium, read-out: solubility

SMILES	remaining at 0.75 h, 2 µM [1]	remaining at 0.75 h, 2 µM [2]	solubility [3, 16]	further results
Cc1ccc(C(=O)NCCO)cc1-n1cnc(OCc2ccc(F)cc2F)c(Cl)c1=O	99%	97%	51 µg/mL (≈ 113 µM)	clearance [4]: 3.19 mL/min/kg; Vd [5]: 1.32 L/kg; half-life [6]: 6.5 h; bioavailability [7]: 99%; logP [8]: 1.65; clearance [9]: 1.59 mL/min/kg; Vd [10]: 0.986 L/kg; half-life [11]: 8.7 h; bioavailability [12]: 67%; solubility [13]: 23 µg/mL (≈ 51.1 µM); Papp [14]: 7.99 ×10⁻⁶ cm/s; bioavailability [15]: 99%
Cc1ccc(C(=O)NCC(N)=O)cc1-n1cnc(OCc2ccc(F)cc2F)c(Cl)c1=O	100%	100%	14 µg/mL (≈ 30.2 µM)	–
Cc1ccc(C(=O)NC[C@@H](O)CO)cc1-n1cnc(OCc2ccc(F)cc2F)c(Cl)c1=O	97%	100%	163 µg/mL (≈ 340 µM)	–
Cc1ccc(C(=O)NC[C@H](C)CO)cc1-n1cnc(OCc2ccc(F)cc2F)c(Cl)c1=O	96%	85%	94 µg/mL (≈ 197 µM)	–
Cc1ccc(C(=O)N[C@H](C)C(N)=O)cc1-n1cnc(OCc2ccc(F)cc2F)c(Cl)c1=O	77%	72%	147 µg/mL (≈ 308 µM)	–
Cc1ccc(C(=O)NCCO)cc1-n1cnc(OCc2ccc(F)cc2F)c(C)c1=O	84%	99%	28 µg/mL (≈ 65.2 µM)	–
CCc1c(OCc2ccc(F)cc2F)ncn(-c2cc(C(=O)NCCO)ccc2C)c1=O	76%	92%	20 µg/mL (≈ 45.1 µM)	–
Cc1ccc(C(=O)NCCO)cc1-n1cnc(OCc2ccc(F)cc2F)c(Br)c1=O	–	–	–	solubility ([3]; buffer): Insoluble
CNC(=O)c1ccc(C)c(-n2c(C)cc(OCc3ccc(F)cc3F)c(Br)c2=O)c1 [PH-797804]	–	–	–	logP [8]: 3.35; solubility [13]: 10 µg/mL (≈ 21 µM); Papp [14]: 15.9 ×10⁻⁶ cm/s; bioavailability [15]: 9.3%

From ChEMBL document CHEMBL1795201, “Substituted N-aryl-6-pyrimidinones: a new class of potent, selective, and orally active p38 MAP kinase inhibitors” (Bioorg Med Chem Lett, 2011)
